Activity calls are given as the source filed them. No cut-off for these calls is given here.

One assay deals with HT-22. Kind of assay: Neuroprotective activity against oxygen glucose deprivation-induced cell death in mouse HT22 cells assessed as increase cell survival at 100 uM by MTT assay. Type of assay: functional, cell-based. An outline of the steps: (§1)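 Mouse hippocampal HT-22 cells were split into blank control, OGD model and treated groups. Treated cells were exposed to oxygen glucose deprivation with test compound at 5 concentrations. The reference compound was dosed at 10 times the test-compound level. Viability was read by MTT and compared against the control and model groups. Each assay was run in triplicate.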
On the technique in general: Tetrazolium assays rely on reduction of a dye to a coloured formazan, in cell work by metabolically active cells.
For the compound `CCC/C=C1/Oc2ccc(OC(=O)CCC(=O)OCCCOc3no[n+]([O-])c3S(=O)(=O)c3ccccc3)cc2C1=O`, the outcome was Active.

The test system of another assay is HT-22. The assay can be described thus: Neuroprotective activity against H2O2-induced oxidative stress-mediated cell death in mouse HT22 cells assessed as compound level causing increase cell survival at 1 to 100 uM by MTT assay. Type of assay: functional, cell-based.
With `CCC/C=C1/Oc2cc(OC)ccc2C1=O`, the result was Active.
Turning to `CCC/C=C1/Oc2ccc(OC(=O)CCC(=O)OCCCOc3no[n+]([O-])c3S(=O)(=O)c3ccccc3)cc2C1=O`, the outcome was Active.
With `CCC/C=C1/Oc2ccc(OC(=O)CCC(=O)OCCCCOc3no[n+]([O-])c3S(=O)(=O)c3ccccc3)cc2C1=O`, the outcome was Active.

The next assay concerns HT-22. The assay can be described thus: Neuroprotective activity against oxygen glucose deprivation-induced cell death in mouse HT22 cells assessed as increase cell survival at 6.25 to 100 uM by MTT assay. It is filed as functional, cell-based. An outline of the steps:
as §1
Turning to `CCC/C=C1/Oc2cc(OC)ccc2C1=O`, the Activity result is “Dose-dependent effect”.
Consider `CCC/C=C1/C(=O)Oc2ccc(OC)cc21`, for which the Activity entry was “Dose-dependent effect”.
As for `CCC/C=C1/Oc2ccccc2C1=O`, the Activity result is “Dose-dependent effect”.
For the compound `CCC/C=C1/Oc2ccc(OC(=O)CCC(=O)OCCCOc3no[n+]([O-])c3S(=O)(=O)c3ccccc3)cc2C1=O`, the Activity result is “Dose-dependent effect”.
`CCC/C=C1/Oc2c(ccc(OC)c2OC)C1=O`: the Activity result is “Dose-dependent effect”.
Regarding `CCC/C=C1/Oc2ccc(OC(=O)CCC(=O)OC(C)CCOc3no[n+]([O-])c3S(=O)(=O)c3ccccc3)cc2C1=O` (stereo unspecified), the Activity entry was “Dose-dependent effect”.
The same measure, in the same setting: the same measure for `CCC/C=C1/C(=O)Oc2ccccc21`: “Dose-dependent effect”.
The same measure, in the same setting: the same measure for `CCC/C=C1/C(=O)Oc2cc(OC)ccc21`: “Dose-dependent effect”.
Still for that read-out and setting: with `CCCCC1Oc2cc(OC)ccc2C1=O` (stereo unspecified) the entry was “Dose-dependent effect”.
Take `CCC/C=C1/Oc2ccc(OC(=O)CCC(=O)OC/C=C/COc3no[n+]([O-])c3S(=O)(=O)c3ccccc3)cc2C1=O`: the Activity result is “Dose-dependent effect”.
Same read-out and setting: the same measure for `CCCCC1Oc2c(ccc(OC)c2OC)C1=O` (stereo unspecified): “Dose-dependent effect”; for `CCC/C=C1/Oc2ccc(OC(=O)CCC(=O)OCCCCOc3no[n+]([O-])c3S(=O)(=O)c3ccccc3)cc2C1=O`: “Dose-dependent effect”.

These data come from ChEMBL document CHEMBL4184226, “Design and synthesis of novel senkyunolide analogues as neuroprotective agents” (2018).
